Values joined by “and” are separate entries in the source; they are usually repeats but may differ in a detail not shown here. Equal values may be shown once. Active and inactive are the calls of the source. No cut-off for these calls is given here. Residues, ends and D or L forms follow the SMILES beside them.
Assays:
Format in all cases: functional
Cavia porcellus [1] = organism: Cavia porcellus; experiment: Negative log of the concentration producing 50% of the maximum effect was measured in guinea pig ileum as pA2-pA10
Cavia porcellus [2] = organism: Cavia porcellus; experiment: Negative log of the concentration producing 50% of the maximum effect was measured in guinea pig ileum; settings: for Kb: Cavia porcellus, Ileum, read-out: pA2 (converted)
How it was run: (§1)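 Isolated helical strips of rabbit mesenteric vein, longitudinal strips of guinea pig ileum, or helical strips of guinea pig trachea, held in 10-mL baths of Krebs' solution at 37 °C gassed with 95% O2/5% CO2. Isometric tension recorded. Cumulative agonist concentrations 10⁻¹⁰ to 10⁻⁵ M. pD2 is -log concentration giving 50% of the compound's own maximum. Intrinsic activity is a fraction of SP's, and affinity is relative to SP. Values come from 10-12 determinations.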

Cavia porcellus [3] = organism: Cavia porcellus; experiment: Concentration producing 50% of the maximum effect was tested in guinea pig ileum; inactive; how it was run: as §1
Cavia porcellus [4] = organism: Cavia porcellus; experiment: Concentration producing 50% of the maximum effect was tested in guinea pig trachea; inactive; how it was run: as §1
Oryctolagus cuniculus [5] = organism: Oryctolagus cuniculus; experiment: The intrinsic activity was measured in Rabbit mesenteric vein; settings: for Kb: read-out: pA2 (converted); how it was run: as §1
Oryctolagus cuniculus [6] = organism: Oryctolagus cuniculus; experiment: Negative log of the concentration producing 50% of the maximum effect was measured in Rabbit mesenteric vein; how it was run: as §1
Oryctolagus cuniculus [7] = organism: Oryctolagus cuniculus; experiment: Relative affinity was determined with substance P(SP) in Rabbit mesenteric vein; how it was run: as §1
Cavia porcellus [8] = organism: Cavia porcellus; experiment: Relative affinity was determined with substance P(SP) in guinea pig ileum; how it was run: as §1
Cavia porcellus [9] = organism: Cavia porcellus; experiment: Relative affinity was determined with substance P(SP) in guinea pig trachea; how it was run: as §1
Cavia porcellus [10] = organism: Cavia porcellus; experiment: Concentration producing 50% of the maximum effect was tested in guinea pig ileum; settings: read-out: ED50 (the source's name); how it was run: as §1
Cavia porcellus [11] = organism: Cavia porcellus; experiment: The intrinsic activity was measured in guinea pig ileum; how it was run: as §1
Cavia porcellus [12] = organism: Cavia porcellus; experiment: The intrinsic activity was measured in guinea pig trachea; how it was run: as §1
Cavia porcellus [13] = organism: Cavia porcellus; experiment: Negative log of the concentration producing 50% of the maximum effect was measured in guinea pig trachea; how it was run: as §1
Oryctolagus cuniculus [14] = organism: Oryctolagus cuniculus; experiment: Concentration producing 50% of the maximum effect was tested in Rabbit mesenteric vein; how it was run: as §1
Cavia porcellus [15] = organism: Cavia porcellus; experiment: Concentration producing 50% of the maximum effect was tested in guinea pig trachea; settings: read-out: ED50 (the source's name); how it was run: as §1
Oryctolagus cuniculus [16] = organism: Oryctolagus cuniculus; experiment: Negative log of the concentration producing 50% of the maximum effect was measured in Rabbit mesenteric vein as pA2-pA10

| Structure (SMILES) | pA2 minus pA10 difference (Cavia porcellus [1]) | RA (Oryctolagus cuniculus [7]) | RA (Cavia porcellus [8]) | RA (Cavia porcellus [9]) | EC50 (Cavia porcellus [10]) | Intrinsic actvity (Cavia porcellus [11]) | pD2 (Cavia porcellus [2]) | pD2 (Cavia porcellus [13]) | ED50 (Oryctolagus cuniculus [14]) | pD2 (Oryctolagus cuniculus [6]) | EC50 (Cavia porcellus [15]) | also measured |
| --- | --- | --- | --- | --- | --- | --- | --- | --- | --- | --- | --- | --- |
| CSCC[C@H](NC(=O)[C@H](CC(C)C)NC(=O)[C@H](Cc1c[nH]c2ccccc12)NC(=O)[C@H](Cc1ccccc1)NC(=O)[C@H](Cc1ccccc1)NC(=O)[C@H](CCC(N)=O)NC(=O)[C@H](CCC(N)=O)NC(=O)[C@@H]1CCCN1C(=O)[C@H](CCCCN)NC(=O)[C@@H]1CCCN1C(=O)[C@@H](N)CCCN=C(N)N)C(N)=O | 0.45 | – | – | – | – | – | – | – | – | – | – | Kb (Cavia porcellus [2]): 21.4 µM |
| CSCC[C@H](NC(=O)[C@H](CC(C)C)NC(=O)[C@H](Cc1c[nH]c2ccccc12)NC(=O)[C@H](Cc1ccccc1)NC(=O)[C@H](Cc1c[nH]c2ccccc12)NC(=O)[C@H](CCC(N)=O)NC(=O)[C@H](CCC(N)=O)NC(=O)[C@@H]1CCCN1)C(N)=O (H-PQQWFWLM-NH2) | 1 and 1.01 | <0.1 | – | – | – | – | – | – | – | – | – | ED50 (Cavia porcellus [3]): inactive; ED50 (Cavia porcellus [4]): inactive; pA2 (Cavia porcellus [2]): 5.65 and 5.96; Kb (Oryctolagus cuniculus [5]): 2.24 µM; pA2-pA10 (Oryctolagus cuniculus [6]): 1 |
| CSCC[C@H](NC(=O)[C@H](CC(C)C)NC(=O)CNC(=O)[C@H](Cc1ccccc1)NC(=O)[C@H](Cc1ccccc1)NC(=O)[C@@H](N)CCC(N)=O)C(N)=O (H-QFFGLM-NH2) | – | 33 | 146 | 507 | 0.0012 µM | 1 | 8.91 | 7.46 | 0.08 µM | 7.1 | 0.034 µM | Intrinsic actvity (Cavia porcellus [12]): 1.25; Activity (Oryctolagus cuniculus [5]): 1 |
| CSCC[C@H](NC(=O)[C@H](Cc1c[nH]c2ccccc12)NC(=O)CNC(=O)[C@H](Cc1ccccc1)NC(=O)[C@H](Cc1ccccc1)NC(=O)[C@@H](N)CCCN=C(N)N)C(N)=O (H-RFFGWM-NH2) | 0.82 | <0.1 | – | – | – | – | – | – | – | – | – | ED50 (Cavia porcellus [3]): inactive; ED50 (Cavia porcellus [4]): inactive; Kb (Cavia porcellus [2]): 9.77 µM; Activity (Oryctolagus cuniculus [16]): 0.69; Kb (Oryctolagus cuniculus [5]): 11 µM |
| CSCC[C@H](NC(=O)[C@H](CC(C)C)NC(=O)[C@H](Cc1c[nH]c2ccccc12)NC(=O)[C@H](Cc1ccccc1)NC(=O)[C@H](Cc1ccccc1)NC(=O)[C@@H](N)CCCN=C(N)N)C(N)=O (H-RFFWLM-NH2) | – | 2.7 | 0.1 | 20.3 | 1.3 µM | – | 5.88 | 6.06 | 0.97 µM | 6 | 0.86 µM | – |
| CSCC[C@H](NC(=O)[C@H](CC(C)C)NC(=O)CNC(=O)[C@H](Cc1c[nH]c2ccccc12)NC(=O)[C@H](Cc1ccccc1)NC(=O)[C@@H](N)CCCN=C(N)N)C(N)=O (H-RFWGLM-NH2) | – | – | 0.5 | 4.2 | 0.36 µM | 0.9 | 6.44 | 5.38 | – | – | 4.2 µM | Activity (Cavia porcellus [12]): 0.5 |
| CSCC[C@H](NC(=O)[C@H](CC(C)C)NC(=O)CNC(=O)[C@H](Cc1ccccc1)NC(=O)[C@H](Cc1c[nH]c2ccccc12)NC(=O)[C@@H](N)CCCN=C(N)N)C(N)=O (H-RWFGLM-NH2) | – | 0.9 | 0.7 | 2.8 | 0.25 µM | 0.9 | 6.6 | 5.18 | 2.7 µM | 5.56 | 6.6 µM | – |

From ChEMBL document CHEMBL1121967 (J Med Chem, 1982)
